Mdm2 MdmX PPI: human Mdm2/MdmX binding inhibition; SaOS-2 split-luciferase Mdm2/MdmX complementation, luminescence; inhibition, % at 8 µM; 330,000 tested, 3% active; AID 485346;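 active = inhibition of at least 50% at 8 µM in the primary screen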
VIM-2 inh: blocks Pseudomonas aeruginosa VIM-2 metallo-beta-lactamase. purified VIM-2, nitrocefin hydrolysis, epi-absorbance fluorescence. inhibition, % at 5.6 µM. 290,000 tested, 0.89% active. AID 1527;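 active = inhibition above the mean of all tested compounds plus 3 SD, cutoff set per screening run, cut at about 7.5% in these data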;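 also: red hydrolysis product quenches plate fluorescence so inhibitors raise well fluorescence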
IMP-1 inh: blocks Pseudomonas aeruginosa IMP-1 metallo-beta-lactamase | purified IMP-1, nitrocefin hydrolysis, epi-absorbance fluorescence | inhibition, % at 5.6 µM | 290,000 tested, 0.45% active | AID 1556;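 active = inhibition above the mean plus 3 SD of all compounds in the same screening run, cut at about 4.5% in these data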
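Assay system: purified recombinant IMP-1 beta-lactamase. Input: IMP-1 0.2 nM before substrate addition. Buffer or medium: Zinc- and detergent-supplemented HEPES buffer, pH 7.1. Schedule: 25 °C, 15 min preincubation, 25 min reaction. Signal: Epi-absorbance fluorescence, 480 nm excitation, 530 nm emission. Evaluation: percent inhibition from optical density relative to buffer-blank wells.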
697 NFkB inh: inhibitors of the PMA/ionomycin-induced NF-kB reporter in 697 B cells. inhibition, % at 4 µM. 330,000 tested, 0.33% active. 697 B-cell NF-kB luciferase reporter, 16 h; in the data active = inhibition above about 35%
aSyn UTR inh: MLPCN primary screen, SNCA 5' untranslated region | alpha-synuclein 5'UTR reporter, inhibitor activity | inhibition, % (tested at 7.5 µM) | 300,000 tested, 0.82% active; in the data active = inhibition above about 60%;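 also: H4 neuroglioblastoma cells stably carrying SNCA 5'UTR luciferase fusion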
Jurkat NFkB inh: inhibitors of the PMA/ionomycin-induced NF-kB reporter in Jurkat cells. inhibition, % at 4 µM. PMA/ionomycin-induced NF-kB luciferase reporter, luminescence. 330,000 tested, 0.53% active; in the data active = inhibition above about 50%
A number is an active result. In the library only some 4.7% were active in any assay of this set; here they are far more common.

Screening COc1ccc(C(=O)Nc2ccc(Cl)c(S(=O)(=O)N3CCOCC3)c2)cc1 returned Mdm2 MdmX PPI inactive, 697 NFkB inh inactive and Jurkat NFkB inh inactive.
Screening CCC(C)Nc1nc(N)c([N+](=O)[O-])c(NC2CCCCC2)n1 (stereo unspecified) returned Mdm2 MdmX PPI inactive, VIM-2 inh inactive, IMP-1 inh inactive, 697 NFkB inh inactive, aSyn UTR inh 102.2 and Jurkat NFkB inh inactive.
Screening COc1ccccc1Nc1nc(NCc2ccco2)c2ccccc2n1 returned Mdm2 MdmX PPI inactive, VIM-2 inh inactive, IMP-1 inh inactive, 697 NFkB inh inactive, aSyn UTR inh inactive and Jurkat NFkB inh inactive.
For CCN(Cc1nc(-c2cccc(C)c2)no1)C(=O)c1ccc2c(c1)OCO2 the results were Mdm2 MdmX PPI inactive, VIM-2 inh inactive, IMP-1 inh inactive, 697 NFkB inh inactive, aSyn UTR inh inactive and Jurkat NFkB inh inactive.
Screening S=c1nc(-c2ccccc2)n(-c2ccccc2)[nH]1 returned Mdm2 MdmX PPI inactive, VIM-2 inh 9.8, IMP-1 inh inactive, 697 NFkB inh inactive, aSyn UTR inh inactive and Jurkat NFkB inh inactive.
For Cc1ccc(NC(=O)c2ccc3c(=O)n4c(nc3c2)CCC4)cc1S(=O)(=O)N(C)C the results were Mdm2 MdmX PPI inactive, 697 NFkB inh inactive and Jurkat NFkB inh inactive.
CCCc1[nH][nH]c(=O)c1C(c1ccc(Br)cc1)C(C#N)C#N (stereo unspecified) was read as Mdm2 MdmX PPI inactive, VIM-2 inh 8.8, IMP-1 inh inactive, 697 NFkB inh inactive, aSyn UTR inh inactive and Jurkat NFkB inh inactive.
For O=C(Nc1cccc2nsnc12)c1ccc(-c2ccc(Br)cc2)o1 the results were Mdm2 MdmX PPI inactive, VIM-2 inh inactive, IMP-1 inh inactive, 697 NFkB inh inactive, aSyn UTR inh inactive and Jurkat NFkB inh inactive.
Screening CCCOc1ccc(/C=C/C(=O)Nc2ccc([N+](=O)[O-])cc2)cc1 returned Mdm2 MdmX PPI inactive, VIM-2 inh inactive, IMP-1 inh inactive, 697 NFkB inh inactive, aSyn UTR inh 68 and Jurkat NFkB inh inactive.
COc1cc(/C=N/NC(=O)c2cncc(Br)c2)ccc1OC(=O)c1ccc2c(c1)OCO2 was read as VIM-2 inh inactive and IMP-1 inh 46.3.
`CC(=O)NNC(=O)c1sc(=S)n2c1[nH]c(=O)c1sccc12` gave Mdm2 MdmX PPI inactive, VIM-2 inh 23, IMP-1 inh inactive, 697 NFkB inh inactive, aSyn UTR inh inactive and Jurkat NFkB inh inactive.
CCOC(=O)c1c[nH]c2c(Cl)ccc(Cl)c2c1=O was read as Mdm2 MdmX PPI inactive, VIM-2 inh 8.6, IMP-1 inh inactive, 697 NFkB inh inactive, aSyn UTR inh inactive and Jurkat NFkB inh inactive.
`NC(=O)c1sc(=S)n2c1[nH]c(=O)c1sccc12` gave Mdm2 MdmX PPI inactive, VIM-2 inh 8.2, IMP-1 inh inactive, 697 NFkB inh inactive, aSyn UTR inh inactive and Jurkat NFkB inh inactive.
For N/C(=N\OC(=O)c1ccc([N+](=O)[O-])cc1)c1ccc(Br)cc1 the results were Mdm2 MdmX PPI inactive, VIM-2 inh inactive, IMP-1 inh inactive, 697 NFkB inh inactive, aSyn UTR inh inactive and Jurkat NFkB inh inactive.
For Cc1ccccc1CSc1nnc([C@@H]2CCCN2)o1 the results were Mdm2 MdmX PPI inactive, VIM-2 inh inactive, IMP-1 inh 5.7, 697 NFkB inh inactive, aSyn UTR inh inactive and Jurkat NFkB inh inactive.
For Cc1ccc(NC(=O)CNCc2ccccc2Cl)cc1S(=O)(=O)N(C)C the results were Mdm2 MdmX PPI inactive, VIM-2 inh inactive, IMP-1 inh 37, 697 NFkB inh inactive, aSyn UTR inh inactive and Jurkat NFkB inh inactive.
CCOC(=O)c1sc(-c2ccccc2)cc1NC(=O)c1ccc(S(=O)(=O)N(CCOC)CCOC)cc1 was read as Mdm2 MdmX PPI inactive, VIM-2 inh inactive, IMP-1 inh inactive, 697 NFkB inh inactive, aSyn UTR inh inactive and Jurkat NFkB inh inactive.
`C/C(CC(=O)Nc1ccc([N+](=O)[O-])cc1)=N/NC(=O)C1CC12CCC2` (stereo unspecified) gave Mdm2 MdmX PPI inactive, VIM-2 inh inactive, IMP-1 inh inactive, 697 NFkB inh inactive, aSyn UTR inh inactive and Jurkat NFkB inh inactive.
For CSc1nc(N2CCOCC2)c2sccc2n1 the results were Mdm2 MdmX PPI inactive, VIM-2 inh 8.1, IMP-1 inh inactive, 697 NFkB inh inactive, aSyn UTR inh inactive and Jurkat NFkB inh inactive.
Screening Cc1cc(C)cc(NC(=O)CN2CCC(NC(=O)c3ccccc3F)CC2)c1 returned Mdm2 MdmX PPI inactive, VIM-2 inh inactive, IMP-1 inh inactive, 697 NFkB inh inactive, aSyn UTR inh inactive and Jurkat NFkB inh inactive.
COc1ccc(-c2nn(-c3ccccc3)cc2C(=O)NC(=S)NNC(=O)c2ccncc2)cc1 was read as Mdm2 MdmX PPI inactive, VIM-2 inh inactive, IMP-1 inh inactive, 697 NFkB inh inactive, aSyn UTR inh 72.5 and Jurkat NFkB inh inactive.
`NCc1ccccc1CS(=O)(=O)N1CCOCC1` gave Mdm2 MdmX PPI inactive, 697 NFkB inh inactive and Jurkat NFkB inh inactive.
CCOC(=O)CSc1nc2sc3c(c2c(=O)n1-c1ccc(OC)cc1)CCN(C)C3 was read as Mdm2 MdmX PPI inactive, VIM-2 inh inactive, IMP-1 inh inactive, 697 NFkB inh inactive, aSyn UTR inh inactive and Jurkat NFkB inh inactive.
Screening CCn1c(=N)c(C(N)=O)cc2c(=O)n3cccc(C)c3nc21 returned VIM-2 inh 7.9 and IMP-1 inh inactive.
For CC(=O)c1c(C)[nH]c(C(=O)Nc2cc(S(=O)(=O)N3CCCCC3)ccc2C)c1C the results were Mdm2 MdmX PPI inactive, 697 NFkB inh inactive and Jurkat NFkB inh inactive.
CCc1cc(=O)oc2c(C)c(OC(C)C(=O)NC3CC(C)(C)NC(C)(C)C3)ccc12 (stereo unspecified) was read as Mdm2 MdmX PPI inactive, VIM-2 inh 8.1, IMP-1 inh inactive, 697 NFkB inh inactive, aSyn UTR inh inactive and Jurkat NFkB inh inactive.
Screening CC(C)Cc1cc(C(=O)O)c2ccccc2n1 returned Mdm2 MdmX PPI inactive, VIM-2 inh inactive, IMP-1 inh inactive, 697 NFkB inh inactive, aSyn UTR inh inactive and Jurkat NFkB inh inactive.
Screening Cc1ccc2c(CN3CCN(CCO)CC3)cc(=O)oc2c1C returned Mdm2 MdmX PPI inactive, VIM-2 inh 9.9, IMP-1 inh inactive, 697 NFkB inh inactive, aSyn UTR inh inactive and Jurkat NFkB inh inactive.
`O=C(CN1C(=O)/C(=C/c2ccccc2F)SC1=S)NC1C=CS(=O)(=O)C1` (stereo unspecified) gave Mdm2 MdmX PPI inactive, VIM-2 inh inactive, IMP-1 inh 7.0, 697 NFkB inh inactive, aSyn UTR inh inactive and Jurkat NFkB inh inactive.
Screening NS(=O)(=O)c1ccc(NC(=O)Nc2ccc3c(c2)OCO3)cc1 returned Mdm2 MdmX PPI inactive, VIM-2 inh inactive, IMP-1 inh inactive, 697 NFkB inh inactive, aSyn UTR inh inactive and Jurkat NFkB inh inactive.
